In ChEMBL document CHEMBL2203081 (Bioorg Med Chem Lett, 2012):

Experiments:
[1] = biological target: Serine/threonine-protein kinase NLK (Homo sapiens) (UniProt Q9UBE8); experiment: Inhibition of NLK assessed as residual activity at 10 uM relative to control
[2] = biological target: Serine/threonine-protein kinase Sgk1 (Homo sapiens) (UniProt O00141); experiment: Inhibition of SGK assessed as residual activity at 10 uM relative to control
[3] = biological target: Death-associated protein kinase 2 (Homo sapiens) (UniProt Q9UIK4); experiment: Inhibition of DAPK2 assessed as residual activity at 10 uM relative to control
Outline: (§1)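 Competition kinase-binding assay (KINOMEscan) across a non-redundant panel of 329 kinases beyond the radiometric panel; residual binding expressed relative to control.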

[4] = biological target: T1, Ephrin type-B receptor 2 (Homo sapiens) (UniProt P29323); experiment: Inhibition of EPH-B2 assessed as residual activity at 1 uM
T1 sequence (whole entry): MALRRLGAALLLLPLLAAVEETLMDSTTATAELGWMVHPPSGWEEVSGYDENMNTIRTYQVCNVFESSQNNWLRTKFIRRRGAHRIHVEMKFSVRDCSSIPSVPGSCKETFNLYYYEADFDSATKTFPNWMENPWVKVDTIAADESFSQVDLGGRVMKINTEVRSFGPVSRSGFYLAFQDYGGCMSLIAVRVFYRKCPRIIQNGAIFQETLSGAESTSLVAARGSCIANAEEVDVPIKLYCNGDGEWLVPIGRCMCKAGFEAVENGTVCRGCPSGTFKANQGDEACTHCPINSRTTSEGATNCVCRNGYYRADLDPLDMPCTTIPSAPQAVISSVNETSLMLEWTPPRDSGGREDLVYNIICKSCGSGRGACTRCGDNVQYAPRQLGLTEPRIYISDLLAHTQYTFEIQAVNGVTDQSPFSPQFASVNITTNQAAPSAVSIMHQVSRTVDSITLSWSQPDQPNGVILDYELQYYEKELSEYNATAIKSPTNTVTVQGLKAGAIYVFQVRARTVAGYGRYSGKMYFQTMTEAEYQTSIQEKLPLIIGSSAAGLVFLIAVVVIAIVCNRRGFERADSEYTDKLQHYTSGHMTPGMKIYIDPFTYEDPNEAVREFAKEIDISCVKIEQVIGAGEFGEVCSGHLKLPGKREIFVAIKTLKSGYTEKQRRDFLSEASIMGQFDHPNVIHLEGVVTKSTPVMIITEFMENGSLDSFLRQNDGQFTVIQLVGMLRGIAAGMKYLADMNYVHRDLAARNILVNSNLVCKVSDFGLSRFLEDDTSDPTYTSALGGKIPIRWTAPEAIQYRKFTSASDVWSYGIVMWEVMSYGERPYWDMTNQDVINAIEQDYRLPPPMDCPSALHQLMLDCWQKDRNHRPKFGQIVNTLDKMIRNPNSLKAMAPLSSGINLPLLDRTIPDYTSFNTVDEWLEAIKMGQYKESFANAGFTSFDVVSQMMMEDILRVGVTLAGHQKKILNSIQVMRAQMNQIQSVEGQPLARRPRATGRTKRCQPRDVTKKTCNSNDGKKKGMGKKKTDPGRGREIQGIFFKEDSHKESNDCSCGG
Outline: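 Standard radioactivity-based enzymatic kinase assays on a 131-kinase panel run by the Dundee profiling service; residual kinase activity recorded.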

[5] = biological target: Casein kinase II subunit alpha' (Homo sapiens) (UniProt P19784); experiment: Inhibition of CSNK2A2 assessed as residual activity at 10 uM relative to control; outline: as §1
[6] = system: Plasma; experiment: AUClast in Swiss albino mouse plasma at 1 mg/kg, iv; format: ADME, organism-based; set-up: time 0 - last, dose 1 mg/kg, route intravenous; conditions: in vivo
Outline: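 Male Swiss Albino mice, single dose given intravenously (1 mg/kg) or orally (10 mg/kg). Drug measured in plasma and brain, with AUClast taken for each. The brain/plasma ratio is based on AUClast, and oral bioavailability is derived from the IV and PO plasma data.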

[7] = biological target: Homeodomain-interacting protein kinase 3 (Homo sapiens) (UniProt Q9H422); experiment: Inhibition of HIPK3 assessed as residual activity at 10 uM relative to control
[8] = biological target: Serine/threonine-protein kinase PAK 2 (Homo sapiens) (UniProt Q13177); experiment: Inhibition of PAK2 assessed as residual activity at 1 uM
[9] = biological target: SRSF protein kinase 1 (Homo sapiens) (UniProt Q96SB4); experiment: Inhibition of SRPK1 assessed as residual activity at 1 uM
[10] = biological target: MAP/microtubule affinity-regulating kinase 3 (Homo sapiens) (UniProt P27448); experiment: Inhibition of MARK3 assessed as residual activity at 10 uM relative to control
[11] = biological target: Serine/threonine-protein kinase MRCK alpha (Homo sapiens) (UniProt Q5VT25); experiment: Inhibition of MRCKA assessed as residual activity at 10 uM relative to control
[12] = biological target: Epidermal growth factor receptor (Homo sapiens) (UniProt P04626+P00533+Q15303+P21860); experiment: Inhibition of EGFR S752-I759del mutant assessed as residual activity at 10 uM relative to control; format: protein assay; outline: as §1
[13] = biological target: Serine/threonine-protein kinase Nek6 (Homo sapiens) (UniProt Q9HC98); experiment: Inhibition of NEK6 assessed as residual activity at 10 uM
[14] = biological target: Activin receptor type-1B (Homo sapiens) (UniProt P36896); experiment: Inhibition of ACVR1B assessed as residual activity at 10 uM relative to control
[15] = biological target: T2, Serine/threonine-protein kinase STK11 (Homo sapiens) (UniProt Q15831); experiment: Inhibition of LKB1 assessed as residual activity at 10 uM
T2 sequence (whole entry): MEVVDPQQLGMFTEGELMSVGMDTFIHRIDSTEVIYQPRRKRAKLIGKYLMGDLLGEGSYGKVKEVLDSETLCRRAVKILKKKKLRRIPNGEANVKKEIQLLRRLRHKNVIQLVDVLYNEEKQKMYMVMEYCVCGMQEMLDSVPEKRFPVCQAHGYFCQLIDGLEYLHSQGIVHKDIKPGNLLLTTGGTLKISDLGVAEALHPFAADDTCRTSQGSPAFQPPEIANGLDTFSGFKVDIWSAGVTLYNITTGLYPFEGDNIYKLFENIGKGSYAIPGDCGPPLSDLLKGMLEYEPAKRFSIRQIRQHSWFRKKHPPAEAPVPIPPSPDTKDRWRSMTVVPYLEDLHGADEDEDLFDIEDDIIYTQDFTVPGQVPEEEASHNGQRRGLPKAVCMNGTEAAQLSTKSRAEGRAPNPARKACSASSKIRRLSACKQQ

[16] = biological target: Serine/threonine-protein kinase Nek6 (Homo sapiens) (UniProt Q9HC98); experiment: Inhibition of NEK6 assessed as residual activity at 10 uM relative to control
[17] = biological target: Homeodomain-interacting protein kinase 4 (Homo sapiens) (UniProt Q8NE63); experiment: Inhibition of HIPK4 assessed as residual activity at 10 uM relative to control
[18] = biological target: TRAF2 and NCK-interacting protein kinase (Homo sapiens) (UniProt Q9UKE5); experiment: Inhibition of TNIK assessed as residual activity at 10 uM relative to control
[19] = biological target: Protein kinase C eta type (Homo sapiens) (UniProt P24723); experiment: Inhibition of PRKCH assessed as residual activity at 10 uM relative to control
[20] = biological target: Serine/threonine-protein kinase pim-1 (Homo sapiens) (UniProt P11309); experiment: Inhibition of PIM1 assessed as residual activity at 10 uM
Chain of Serine/threonine-protein kinase pim-1 (Homo sapiens) (P11309 whole entry, looked up): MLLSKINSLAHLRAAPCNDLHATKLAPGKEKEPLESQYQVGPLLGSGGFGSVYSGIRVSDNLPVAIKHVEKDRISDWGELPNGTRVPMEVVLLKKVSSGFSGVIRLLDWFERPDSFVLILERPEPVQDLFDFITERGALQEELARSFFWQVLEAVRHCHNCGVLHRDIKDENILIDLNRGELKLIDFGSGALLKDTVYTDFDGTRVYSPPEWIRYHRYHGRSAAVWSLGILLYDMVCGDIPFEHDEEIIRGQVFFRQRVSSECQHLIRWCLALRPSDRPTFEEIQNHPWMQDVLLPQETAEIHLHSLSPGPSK

Chain of Serine/threonine-protein kinase Nek6 (Homo sapiens) (Q9HC98 whole entry): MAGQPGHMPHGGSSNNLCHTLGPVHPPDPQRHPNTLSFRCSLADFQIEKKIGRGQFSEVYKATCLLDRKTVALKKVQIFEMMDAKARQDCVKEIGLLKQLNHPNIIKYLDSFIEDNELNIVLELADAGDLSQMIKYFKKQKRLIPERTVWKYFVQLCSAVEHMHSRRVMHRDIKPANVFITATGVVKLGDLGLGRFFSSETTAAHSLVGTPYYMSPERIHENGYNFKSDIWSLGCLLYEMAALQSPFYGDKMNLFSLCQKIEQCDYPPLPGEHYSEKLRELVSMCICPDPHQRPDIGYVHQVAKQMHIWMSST
Chain of Activin receptor type-1B (Homo sapiens) (P36896 whole entry): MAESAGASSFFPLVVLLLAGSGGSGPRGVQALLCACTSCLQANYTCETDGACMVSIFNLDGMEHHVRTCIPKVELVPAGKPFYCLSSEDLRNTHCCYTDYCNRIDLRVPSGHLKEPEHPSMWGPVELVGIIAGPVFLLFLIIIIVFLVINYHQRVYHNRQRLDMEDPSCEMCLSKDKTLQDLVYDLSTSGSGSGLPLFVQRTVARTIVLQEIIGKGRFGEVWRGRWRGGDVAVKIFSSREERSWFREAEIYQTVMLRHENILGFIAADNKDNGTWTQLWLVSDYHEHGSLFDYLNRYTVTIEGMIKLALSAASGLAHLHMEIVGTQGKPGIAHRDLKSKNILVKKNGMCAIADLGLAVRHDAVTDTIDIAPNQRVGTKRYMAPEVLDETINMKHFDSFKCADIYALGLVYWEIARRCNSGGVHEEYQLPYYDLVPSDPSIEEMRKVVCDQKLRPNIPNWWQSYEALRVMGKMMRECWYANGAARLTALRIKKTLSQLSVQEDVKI
Chain of Homeodomain-interacting protein kinase 3 (Homo sapiens) (Q9H422 whole entry, looked up): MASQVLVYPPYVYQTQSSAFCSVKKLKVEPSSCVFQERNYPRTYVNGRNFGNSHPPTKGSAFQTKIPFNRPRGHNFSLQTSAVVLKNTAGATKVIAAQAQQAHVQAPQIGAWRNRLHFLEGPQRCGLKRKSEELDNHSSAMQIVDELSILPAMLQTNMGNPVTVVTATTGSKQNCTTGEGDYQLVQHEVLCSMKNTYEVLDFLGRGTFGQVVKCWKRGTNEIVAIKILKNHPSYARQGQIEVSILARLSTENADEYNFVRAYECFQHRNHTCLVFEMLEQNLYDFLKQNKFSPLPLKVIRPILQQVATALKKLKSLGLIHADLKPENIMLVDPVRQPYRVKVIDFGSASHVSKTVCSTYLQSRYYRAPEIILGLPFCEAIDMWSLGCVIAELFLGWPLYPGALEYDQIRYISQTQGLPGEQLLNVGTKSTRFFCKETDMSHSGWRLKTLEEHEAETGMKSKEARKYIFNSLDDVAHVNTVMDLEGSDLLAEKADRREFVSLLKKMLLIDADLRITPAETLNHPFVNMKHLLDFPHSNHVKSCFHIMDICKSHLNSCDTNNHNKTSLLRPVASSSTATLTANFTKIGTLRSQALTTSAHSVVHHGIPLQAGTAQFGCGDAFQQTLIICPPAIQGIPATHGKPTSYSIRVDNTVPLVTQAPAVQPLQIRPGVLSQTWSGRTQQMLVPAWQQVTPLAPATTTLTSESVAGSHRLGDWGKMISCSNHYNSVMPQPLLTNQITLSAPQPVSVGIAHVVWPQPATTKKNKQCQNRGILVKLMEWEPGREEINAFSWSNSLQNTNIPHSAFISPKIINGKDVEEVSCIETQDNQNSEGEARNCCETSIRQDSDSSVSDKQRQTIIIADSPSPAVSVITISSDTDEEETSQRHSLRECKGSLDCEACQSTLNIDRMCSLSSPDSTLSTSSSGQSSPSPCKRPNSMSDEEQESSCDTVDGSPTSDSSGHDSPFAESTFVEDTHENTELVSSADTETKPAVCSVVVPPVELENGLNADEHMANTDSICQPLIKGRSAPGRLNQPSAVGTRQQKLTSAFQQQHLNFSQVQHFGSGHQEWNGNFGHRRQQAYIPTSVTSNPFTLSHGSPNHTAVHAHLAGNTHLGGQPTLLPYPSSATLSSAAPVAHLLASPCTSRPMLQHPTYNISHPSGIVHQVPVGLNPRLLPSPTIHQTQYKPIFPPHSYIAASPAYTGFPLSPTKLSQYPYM
Chain of Serine/threonine-protein kinase Sgk1 (Homo sapiens) (O00141 whole entry): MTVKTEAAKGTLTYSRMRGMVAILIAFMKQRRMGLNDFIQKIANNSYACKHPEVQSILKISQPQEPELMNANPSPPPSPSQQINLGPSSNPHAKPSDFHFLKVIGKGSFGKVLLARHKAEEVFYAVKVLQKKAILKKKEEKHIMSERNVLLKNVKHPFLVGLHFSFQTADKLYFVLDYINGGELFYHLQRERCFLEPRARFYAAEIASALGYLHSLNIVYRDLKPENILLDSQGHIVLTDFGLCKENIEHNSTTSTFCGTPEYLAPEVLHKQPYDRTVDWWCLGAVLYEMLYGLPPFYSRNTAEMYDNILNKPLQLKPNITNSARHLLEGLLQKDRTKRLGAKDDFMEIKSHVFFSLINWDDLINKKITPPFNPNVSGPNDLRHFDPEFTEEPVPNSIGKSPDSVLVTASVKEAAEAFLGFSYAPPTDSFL
Chain of Protein kinase C eta type (Homo sapiens) (P24723 whole entry): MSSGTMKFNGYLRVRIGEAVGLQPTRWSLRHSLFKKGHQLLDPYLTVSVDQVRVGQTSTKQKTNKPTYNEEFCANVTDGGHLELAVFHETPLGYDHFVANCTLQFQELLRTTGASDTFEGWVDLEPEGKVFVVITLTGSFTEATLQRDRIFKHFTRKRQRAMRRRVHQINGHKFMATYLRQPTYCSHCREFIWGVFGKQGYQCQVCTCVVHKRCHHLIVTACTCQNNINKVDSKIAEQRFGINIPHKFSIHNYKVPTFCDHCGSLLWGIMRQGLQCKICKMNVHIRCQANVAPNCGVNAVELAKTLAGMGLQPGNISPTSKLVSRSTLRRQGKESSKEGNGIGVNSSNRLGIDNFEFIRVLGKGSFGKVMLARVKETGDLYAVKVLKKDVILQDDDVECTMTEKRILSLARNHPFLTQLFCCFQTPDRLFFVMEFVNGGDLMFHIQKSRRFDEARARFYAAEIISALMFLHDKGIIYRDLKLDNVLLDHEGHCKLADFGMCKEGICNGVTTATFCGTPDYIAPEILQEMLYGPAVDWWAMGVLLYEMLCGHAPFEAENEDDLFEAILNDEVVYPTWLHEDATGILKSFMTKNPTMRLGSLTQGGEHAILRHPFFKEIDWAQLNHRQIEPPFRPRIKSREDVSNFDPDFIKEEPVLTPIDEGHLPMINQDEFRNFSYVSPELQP
Chain of Homeodomain-interacting protein kinase 4 (Homo sapiens) (Q8NE63 whole entry): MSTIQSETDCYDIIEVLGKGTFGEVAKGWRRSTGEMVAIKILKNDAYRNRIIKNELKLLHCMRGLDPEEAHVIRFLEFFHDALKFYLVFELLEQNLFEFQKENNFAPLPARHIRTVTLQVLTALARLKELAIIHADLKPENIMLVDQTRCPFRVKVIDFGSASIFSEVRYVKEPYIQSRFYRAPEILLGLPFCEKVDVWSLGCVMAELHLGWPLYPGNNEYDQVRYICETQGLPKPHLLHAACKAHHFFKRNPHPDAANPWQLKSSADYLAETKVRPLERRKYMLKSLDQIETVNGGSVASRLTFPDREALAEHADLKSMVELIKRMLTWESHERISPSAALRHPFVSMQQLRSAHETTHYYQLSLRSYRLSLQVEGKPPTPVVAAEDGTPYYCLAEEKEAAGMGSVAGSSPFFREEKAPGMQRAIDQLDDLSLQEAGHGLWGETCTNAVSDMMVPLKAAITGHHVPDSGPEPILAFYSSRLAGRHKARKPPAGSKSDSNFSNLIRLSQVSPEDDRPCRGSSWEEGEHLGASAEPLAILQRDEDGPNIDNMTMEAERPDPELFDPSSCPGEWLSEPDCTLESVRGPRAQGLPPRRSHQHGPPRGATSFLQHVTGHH
Chain of Serine/threonine-protein kinase PAK 2 (Homo sapiens) (Q13177 whole entry): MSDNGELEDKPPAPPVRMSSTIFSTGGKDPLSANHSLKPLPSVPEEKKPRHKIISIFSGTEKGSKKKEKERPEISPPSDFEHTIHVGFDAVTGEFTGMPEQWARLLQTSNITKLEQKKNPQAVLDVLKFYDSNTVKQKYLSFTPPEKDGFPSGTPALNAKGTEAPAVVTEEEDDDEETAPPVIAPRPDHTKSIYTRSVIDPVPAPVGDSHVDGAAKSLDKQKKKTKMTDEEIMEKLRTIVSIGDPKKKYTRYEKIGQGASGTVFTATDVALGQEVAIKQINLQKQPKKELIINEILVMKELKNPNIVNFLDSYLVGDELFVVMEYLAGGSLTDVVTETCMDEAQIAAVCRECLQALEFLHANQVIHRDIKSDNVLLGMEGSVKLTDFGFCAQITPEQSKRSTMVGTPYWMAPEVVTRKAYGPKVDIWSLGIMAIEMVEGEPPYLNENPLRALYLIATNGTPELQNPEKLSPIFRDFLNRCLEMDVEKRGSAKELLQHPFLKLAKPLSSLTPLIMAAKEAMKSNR
Chain of Casein kinase II subunit alpha' (Homo sapiens) (P19784 whole entry, looked up): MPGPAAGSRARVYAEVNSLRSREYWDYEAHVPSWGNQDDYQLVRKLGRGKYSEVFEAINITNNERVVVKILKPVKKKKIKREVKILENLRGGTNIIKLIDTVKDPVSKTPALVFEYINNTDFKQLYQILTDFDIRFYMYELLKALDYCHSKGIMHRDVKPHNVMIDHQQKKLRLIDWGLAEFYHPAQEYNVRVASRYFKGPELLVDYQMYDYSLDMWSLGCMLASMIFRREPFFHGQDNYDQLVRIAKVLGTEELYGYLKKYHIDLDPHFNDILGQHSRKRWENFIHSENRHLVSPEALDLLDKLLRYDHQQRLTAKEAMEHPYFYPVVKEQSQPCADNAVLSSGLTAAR

Molecule O=C(Nc1cccnc1)c1cc(-c2ccnc(F)c2)ccc1OCc1ccccc1 has an Activity [1] of 65%, an Activity [2] of 33% and an Activity [3] of 69%. It also gave an Activity [4] of 123%, an Activity [5] of 70% and an AUClast [6] of 519.6 ng·h/mL. It also gave an Activity [7] of 58%, an Activity [8] of 116% and an Activity [9] of 61%. The Activity [10] was 50%, the Activity [11] was 56% and the Activity [12] was 81%. The Activity [13] was 65%, the Activity [14] was 43% and the Activity [15] was 105%. The Activity [16] was 50%, the Activity [17] was 80% and the Activity [18] was 74%. It also gave an Activity [19] of 59% and an Activity [20] of 109%.
